Assay outcomes: PubChem BioAssay, several laboratories
Shown are actives, neighbours in structure and some others; about 1.8% of the full set was active somewhere.
SIAE primary – inhibitors of human sialic acid acetylesterase SIAE; Q9HAT2; SIAE FP-Rh probe binding, fluorescence polarization; inhibition, % at 9.66 µM; 0.69% of 370,000 active; AID 1053197;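 active = inhibition above a cutoff: mean of compounds within the control limits plus 3 SD of those, cut at about 17% in these data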
HTRA1 inh – inhibitors of human serine peptidase HTRA1. 0.5% of 340,000 active. AID 504803. recombinant HTRA1, FP-rhodamine activity-based probe, fluorescence polarization. inhibition, % at 5.96 µM; in the data active = inhibition above about 36%
ARNT TACC3 PPI – disruptors of human ARNT/TACC3 interaction; Q9Y6A5; AlphaScreen His-ARNT PAS-B/GST-TACC3 binding, luminescence; TACC3 fragment carries E629A point mutation; inhibition, % at 9.99 µM; 0.66% of 390,000 active;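 active = mean inhibition of replicates at least 50% and at least half of replicates each reaching 50%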
TCR-CD3 inh – human TCR-CD3 binding inhibition. TAMRA-labeled TCR probe fluorescence, biochemical. inhibition, % at 9.4 µM. 0.37% of 360,000 active. AID 651800; in the data active = inhibition above about 19%;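 note: recombinant mutant TCR 2C K166C tagged with TAMRA read by polarization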
mABHD4 FP – ABHD4 (mouse) inhibition, primary FP screen; Q8VD66; purified mABHD4, FP-Rh probe fluorescence polarization; inhibition, % at 8.92 µM; 0.54% of 370,000 active;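 active = inhibition exceeding the mean over every tested compound plus 3 SD, cut at about 30% in these data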
Target sequence (Q8VD66 whole entry, looked up): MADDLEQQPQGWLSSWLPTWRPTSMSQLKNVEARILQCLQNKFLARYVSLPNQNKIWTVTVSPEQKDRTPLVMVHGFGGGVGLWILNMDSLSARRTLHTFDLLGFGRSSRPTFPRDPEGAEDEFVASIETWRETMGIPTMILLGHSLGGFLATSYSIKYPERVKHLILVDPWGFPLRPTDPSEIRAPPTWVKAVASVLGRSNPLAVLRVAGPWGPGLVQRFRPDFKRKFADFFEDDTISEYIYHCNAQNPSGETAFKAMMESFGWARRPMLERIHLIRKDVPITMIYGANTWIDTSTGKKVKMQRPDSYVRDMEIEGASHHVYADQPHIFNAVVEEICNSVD
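Doses – 8.92 µM, single dose · Material – wild-type mouse ABHD4 protein · Replication – single well per compound (singlicate) · Measure – percent inhibition of probe binding, normalized to plate controls · Schedule – 45 min compound pre-incubation plus 60 min probe step, 25 °C · Detection – fluorescence polarization with parallel and perpendicular emission, 525/598 nm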
SIAE confirm – confirmation of human SIAE inhibitors. SIAE FP-Rh activity-based probe, fluorescence polarization. 13% of 2,300 active. shares compounds with SIAE primary. inhibition, % at 9.66 µM. AID 1117263;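 active = mean inhibition of the replicates above the hit cutoff set in the primary screen, cut at about 17% in these data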;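 note: inhibitors lower polarization as more probe stays unbound to SIAE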
Hits are given with their value; – = inactive; · = not tested or not shown.

SMILES	SIAE primary	HTRA1 inh	ARNT TACC3 PPI	TCR-CD3 inh	mABHD4 FP	SIAE confirm
CCN1C(=O)/C(=C2/Sc3ccccc3N2CC)S/C1=N\c1ncn[nH]1	19.1	–	–	–	–	–
CN(C)c1nc2c(N)ncnc2n1[C@H]1O[C@@H](CO)[C@H](O)[C@@H]1O	22	–	–	–	–	–
CCOC(=O)N/N=C/c1cn(Cc2ccc(Cl)cc2)c2ccccc12	18	–	–	–	–	–
COc1cc(/C=N\NC(=O)c2ccc(-c3ccccc3)cc2)cc(OC)c1OC(C)=O	22.9	–	–	–	–	–
CN1CCN(C(=O)C[C@@H]2CC[C@@H]3[C@H](COC[C@H](O)CN3C(=O)Nc3ccc(F)cc3)O2)CC1	·	·	–	·	·	·
O=C(O)c1ccc(-c2cccc(Cl)c2)o1	18	–	–	–	–	–
CC1(OC(=O)C2CCCC2)C(=O)C=C2C=C(c3ccsc3)N(CC3CC3)C=C2C1=O (configuration not stated)	–	–	–	–	–	·
CC(=O)N/N=C/c1cc(C)n(-c2ccc(Br)cc2)c1C	–	–	–	–	–	·
CC(C)(C)C(=O)OC12CCCN(C1)/C(=C/c1ccc(C#N)cc1)C2 (configuration not stated)	38.6	·	·	·	–	–
O=[N+]([O-])c1cc(/C=N/n2c(-c3cccnc3)n[nH]c2=S)ccc1Cl	–	–	–	–	–	·
CS(=O)(=O)N1CCC(c2noc(-c3ccc(C(F)(F)F)cc3)n2)CC1	27.5	–	–	–	–	–
COc1cc(/C=C/C(=O)c2ccc(NS(=O)(=O)c3ccc(C)cc3)cc2)cc(OC)c1O	77.9	–	–	–	–	–
O=C(C[C@H]1CC[C@H](NC(=O)Nc2cc(F)ccc2F)[C@@H](CO)O1)Nc1ccc(-c2ccccc2)cc1	·	·	–	·	·	·
O=C(Nc1ccccc1)N1C[C@@H]2[C@H](c3ccccc31)[C@H](CO)N2CC1CCCC1	·	·	–	·	·	·
O=C(N/N=C/c1c[nH]c2ccccc12)c1cccc(O)c1	–	–	–	–	–	·
C[C@H]1CN([C@@H](C)CO)C(=O)Cc2cc(N(C)C)ccc2O[C@@H]1CN(C)Cc1ccc2c(c1)OCO2	·	·	–	·	·	·
CNC[C@H]1OCCCC[C@@H](C)Oc2ccc(N(C)C)cc2C(=O)N([C@H](C)CO)C[C@@H]1C	·	·	–	·	·	·
C/C=C/c1ccc2c(c1)O[C@@H](CN(C)C(=O)Nc1ccc(F)cc1)[C@@H](C)CN([C@@H](C)CO)S2(=O)=O	·	·	–	·	·	·
COc1cc(OC)c(OC)cc1CNC(=O)CCN1C(=O)c2cccc([N+](=O)[O-])c2C1=O	18.8	–	–	–	–	–
O=C(Nc1nncs1)c1c(F)c(F)c(F)c(F)c1F	20.2	–	–	–	–	–
CCOC(=O)C(NC(=O)CC)(N1CCc2ccccc2C1)C(F)(F)F (configuration not stated)	20.3	–	–	–	–	–
COc1ccc(COCC(O)CN2CCc3ccccc3C2)cc1OC (configuration not stated)	20	–	–	–	–	–
Cn1c(=O)c2cc(NC(=S)NC3CC3)ccc2n1Cc1ccc(F)cc1	18.1	·	·	–	–	–
COc1ccc(C(=O)NCCn2ccc3ccccc32)cc1OC	21.6	–	–	–	–	–
COC/C=C/C1=CC2=CC(=O)C(C)(OC(=O)c3cnc4ccccc4n3)C(=O)C2=CN1CCOC (configuration not stated)	–	–	–	–	–	·
SMILES	SIAE primary	HTRA1 inh	ARNT TACC3 PPI	TCR-CD3 inh	mABHD4 FP	SIAE confirm
Cc1cc(NN=Cc2ccccn2)nc2c(C)cccc12	–	·	·	–	–	·
Cc1sc(N/N=C/c2ccco2)nc1-c1ccccc1	–	–	–	–	–	·
C[C@@H]1CCCCO[C@@H](CN(C)C)[C@@H](C)CN([C@H](C)CO)C(=O)c2cc(NC(=O)C3CCCCC3)ccc2O1	·	·	–	·	·	·
COc1cc(/C=N\NC(=O)c2ccc(-c3ccccc3)cc2)cc(OC)c1O	27.9	–	–	–	–	–
O=C(N/N=C/c1ccccc1)c1cccc2ccccc12	–	–	–	–	–	·
Cc1ccc(OCCn2cc(/C=N/NC(=O)c3ccncc3)c3ccccc32)cc1	28.6	–	–	–	–	–
Cn1c(N)c(N=O)c(=O)n(C)c1=O	17	–	–	–	–	–
COc1ccc(NC(=O)N(C)C[C@H]2Oc3c(NC(=O)c4ccncc4)cccc3C(=O)N([C@H](C)CO)C[C@@H]2C)cc1	23	–	–	–	–	–
CO[C@H]1CN(C)C(=O)c2cc(NS(C)(=O)=O)ccc2OC[C@H](C)N(C(=O)CC2CC2)C[C@H]1C	·	·	–	·	·	·
